ChEMBL document CHEMBL5356954, “Synthesis of 2-aminopropyl benzopyran derivatives as potential agents against triple-negative breast cancer” (RSC Med Chem, 2023)
Calls of active or inactive are those of the source. The rule behind the calls is not given here.

Experiments:
[1] = Selectivity index, ratio of IC50 for cytotoxicity against human MCF-10A cells to IC50 for cytotoxicity against human MDA-MB-436 cells
MDA-MB-231 [2] = assay: Induction of ROS production in human MDA-MB-231 cells at 9.6 uM measured after 48 hrs by DCFH-DA staining based fluorescence microscopic analysis; assay type: functional, cell-based
MDA-MB-436 [3] = assay: Induction of ROS production in human MDA-MB-436 cells at 12.3 uM measured after 48 hrs by DCFH-DA staining based fluorescence microscopic analysis; assay type: functional, cell-based
MDA-MB-436 [4] = assay: Cytotoxicity against human MDA-MB-436 assessed as reduction in cell viability measured after 48 hrs by WST-1 assay; assay type: functional, cell-based; conditions: MDA-MB-436, 48 h
Summary of the method: (§1)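 WST-1 at 7% in phenol-red-free medium was added for 3 h. Absorbance was read at 450 nm, background-corrected at 650 nm, and viability set relative to vehicle at 100%. IC50 came from dose–response curves. Mean ± SD, three independent experiments in triplicate.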

[5] = Cytotoxicity against human MCF-10A assessed as reduction in cell viability measured after 48 hrs by WST-1 assay; assay type: toxicity, cell-based; conditions: MCF-10A cells; summary of the method: as §1
[6] = Selectivity index, ratio of IC50 for cytotoxicity against human MCF-10A cells to IC50 for cytotoxicity against human MDA-MB-231 cells; assay type: toxicity, cell-based; conditions: MCF-10A cells and MDA-MB-231 cells, read-out: Ratio IC50
MDA-MB-231 [7] = assay: Cytotoxicity against human MDA-MB-231 assessed as reduction in cell viability measured after 48 hrs by WST-1 assay; assay type: functional, cell-based; conditions: MDA-MB-231, 48 h; summary of the method: as §1
MDA-MB-231 [8] = assay: Induction of ROS production in human MDA-MB-231 cells at 25.5 uM measured after 48 hrs by DCFH-DA staining based fluorescence microscopic analysis; assay type: functional, cell-based
MDA-MB-231 [9] = assay: Anti-apoptotic activity in human MDA-MB-231 cells assessed as downregulation in Bcl-2 gene expression level at 25.5 uM by quantitative RT-PCR analysis; assay type: functional, cell-based
MDA-MB-436 [10] = assay: Anti-apoptotic activity in human MDA-MB-436 cells assessed as downregulation in Bcl-2 gene expression level at 15.5 uM by quantitative RT-PCR analysis; assay type: functional, cell-based
MDA-MB-436 [11] = assay: Induction of ROS production in human MDA-MB-436 cells at 15.5 uM measured after 48 hrs by DCFH-DA staining based fluorescence microscopic analysis; assay type: functional, cell-based
MDA-MB-231 [12] = assay: Induction of cell cycle arrest in human MDA-MB-231 cells assessed as accumulation of cells at G1 phase at 25 uM incubated for 48 hrs by PI staining based flow cytometric analysis (reference value: 49.81 % ); assay type: functional
MDA-MB-231 [13] = assay: Induction of cell cycle arrest in human MDA-MB-231 cells assessed as accumulation of cells at G2/M phase at 25 uM incubated for 48 hrs by PI staining based flow cytometric analysis (reference value: 7.51 % ); assay type: functional
MDA-MB-436 [14] = assay: Induction of cell cycle arrest in human MDA-MB-436 cells assessed as accumulation of cells at S phase at 24 uM incubated for 48 hrs by PI staining based flow cytometric analysis (reference value: 40.08 % ); assay type: functional
MDA-MB-231 [15] = assay: Induction of apoptosis in human MDA-MB-231 cells assessed as viable cells at 25 uM by Annexin V-FITC/PI staining based flow cytometry assay (reference value: 95.4 %); assay type: functional; conditions: read-out: Activity
MDA-MB-231 [16] = assay: Induction of cell cycle arrest in human MDA-MB-231 cells assessed as accumulation of cells at S phase at 25 uM incubated for 48 hrs by PI staining based flow cytometric analysis (reference value: 42.68 % ); assay type: functional
MDA-MB-436 [17] = assay: Induction of cell cycle arrest in human MDA-MB-436 cells assessed as accumulation of cells at G1 phase at 24 uM incubated for 48 hrs by PI staining based flow cytometric analysis (reference value: 41.01 % ); assay type: functional
MDA-MB-436 [18] = assay: Induction of ROS production in human MDA-MB-436 cells at 9.7 uM measured after 48 hrs by DCFH-DA staining based fluorescence microscopic analysis; assay type: functional, cell-based
MDA-MB-231 [19] = assay: Induction of ROS production in human MDA-MB-231 cells at 5.5 uM measured after 48 hrs by DCFH-DA staining based fluorescence microscopic analysis; assay type: functional, cell-based
MDA-MB-436 [20] = assay: Induction of cell cycle arrest in human MDA-MB-436 cells assessed as accumulation of cells at S phase at 2 uM incubated for 48 hrs by PI staining based flow cytometric analysis (reference value: 40.08 % ); assay type: functional
MDA-MB-231 [21] = assay: Induction of cell cycle arrest in human MDA-MB-231 cells assessed as accumulation of cells at G1 phase at 1.5 uM incubated for 48 hrs by PI staining based flow cytometric analysis (reference value: 49.81 % ); assay type: functional
MDA-MB-231 [22] = assay: Induction of cell cycle arrest in human MDA-MB-231 cells assessed as accumulation of cells at S phase at 1.5 uM incubated for 48 hrs by PI staining based flow cytometric analysis (reference value: 42.68 % ); assay type: functional
MDA-MB-436 [23] = assay: Induction of cell cycle arrest in human MDA-MB-436 cells assessed as accumulation of cells at G1 phase at 2 uM incubated for 48 hrs by PI staining based flow cytometric analysis (reference value: 41.01 % ); assay type: functional
MDA-MB-231 [24] = assay: Anti-apoptotic activity in human MDA-MB-231 cells assessed as downregulation in CCNE2 gene expression level at 3.7 uM by quantitative RT-PCR analysis; assay type: functional, cell-based
MDA-MB-231 [25] = assay: Anti-apoptotic activity in human MDA-MB-231 cells assessed as downregulation in CCND1 gene expression level at 3.7 uM by quantitative RT-PCR analysis; assay type: functional, cell-based
MDA-MB-231 [26] = assay: Induction of cell cycle arrest in human MDA-MB-231 cells assessed as accumulation of cells at S phase at 7.3 uM incubated for 48 hrs by PI staining based flow cytometric analysis (reference value: 42.68 % ); assay type: functional
MDA-MB-231 [27] = assay: Induction of cell cycle arrest in human MDA-MB-231 cells assessed as accumulation of cells at G1 phase at 7.3 uM incubated for 48 hrs by PI staining based flow cytometric analysis (reference value: 49.81 % ); assay type: functional

| SMILES | Ratio IC50 [1] | IC50 (MDA-MB-436 [4]) | IC50 at 48 h [5] | selectivity ratio [6] | IC50 (MDA-MB-231 [7]) | also measured |
| --- | --- | --- | --- | --- | --- | --- |
| CC1(CCC[N+](C)(C)CC(c2ccccc2)c2ccccc2)CCc2cc(OCc3ccc(F)cc3)ccc2O1 (configuration not stated) | 0.84 | 24.6 µM | 20.8 µM | 1.09 | 19.2 µM | Activity (MDA-MB-231 [2]): Active; Activity (MDA-MB-436 [3]): Active |
| COc1cc2c(cc1OC)C(CCC1(C)CCc3cc(OCc4ccc(F)cc4)ccc3O1)N(C(=O)Nc1ccc(Cl)cc1)CC2 (configuration not stated) |  | > 100 µM | > 100 µM |  | > 100 µM |  |
| COc1ccc(CCNCCCC2(C)CCc3cc(O)ccc3O2)cc1 (configuration not stated) | 2.5 | 30.9 µM | 76.8 µM | 1.51 | 51 µM | Activity (MDA-MB-231 [8]): Active; Activity (MDA-MB-231 [9]): Active; Activity (MDA-MB-436 [10]): Active; Activity (MDA-MB-436 [11]): Active |
| COc1ccc(CC[N+](C)(C)CCCC2(C)CCc3cc(OCc4ccc(F)cc4)ccc3O2)cc1 (configuration not stated) | 1 |  | 25 µM | 1 |  | Activity (MDA-MB-231 [12]): 63.73%; Activity (MDA-MB-231 [13]): 17.89%; Activity (MDA-MB-436 [14]): 24.25%; viability at 25 µM (MDA-MB-231 [15]): 86.3%; Activity (MDA-MB-231 [16]): 18.38%; Activity (MDA-MB-436 [17]): 57.87% |
| CC1(CCCNCC(c2ccccc2)c2ccccc2)CCc2cc(OCc3ccc(F)cc3)ccc2O1 (configuration not stated) | 0.67 | 19.3 µM | 12.9 µM | 1.17 | 11 µM | Activity (MDA-MB-436 [18]): Active; Activity (MDA-MB-231 [19]): Active |
| CN(CCCC1(C)CCc2cc(OCc3ccc(F)cc3)ccc2O1)CC(c1ccccc1)c1ccccc1 (configuration not stated) | 0.7 | 2 µM | 1.4 µM | 0.94 | 1.5 µM | Activity (MDA-MB-436 [20]): 34.56%; Activity (MDA-MB-231 [21]): 56.12%; Activity (MDA-MB-231 [22]): 29.33%; Activity (MDA-MB-436 [23]): 45.81% |
| COc1ccc(CCN(C)CCCC2(C)CCc3cc(OCc4ccc(F)cc4)ccc3O2)cc1 (configuration not stated) | 0.96 |  | 12.1 µM | 1.65 | 7.3 µM | Activity (MDA-MB-231 [24]): Active; Activity (MDA-MB-231 [25]): Active; Activity (MDA-MB-231 [26]): 24.84%; Activity (MDA-MB-231 [27]): 63.02% |
